In ChEMBL document CHEMBL1138179, “Discovery of a novel nonphosphorylated pentapeptide motif displaying high affinity for Grb2-SH2 domain by the utilization of 3'-substituted tyrosine derivatives” (J Med Chem, 2006):
Numbered stars: 1 amine (or outer) side, 2 acyl side, 3 side chain; on linkers, the order of the positions; unused ones are H or OH. Bridge positions count the residues as written; N and C are the ends. Square brackets hold non-standard residues; d marks the D form. Peptide text beside a SMILES is read from it. Tyr(3-NO2) = N[C@@H](Cc1ccc(O)c([N+](=O)[O-])c1)C(=O)O; X1 = O=C(O)c1cc(C[C@H](N[*:1])C(=O)[*:2])ccc1O; Tyr(3-OMe) = COc1cc(C[C@H](N)C(=O)O)ccc1O; Tyr(3-NH2) = Nc1cc(C[C@H](N)C(=O)O)ccc1O; Dopa = N[C@@H](Cc1ccc(O)c(O)c1)C(=O)O; Gla = N[C@@H](CC(C(=O)O)C(=O)O)C(=O)O; Aad = N[C@@H](CCCC(=O)O)C(=O)O; Ac6c = NC1(C(=O)O)CCCCC1; Ava = NCCCCC(=O)O; βAla = NCCC(=O)O

Biological target: Growth factor receptor-bound protein 2 (Homo sapiens, UniProt P62993)
Experiment: Inhibition of recombinant GRB2-SH2 domain
Conditions: not given
Procedure, shortened: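 Competitive SPR (BIAcore 3000): inhibitor premixed with recombinant Grb2-SH2 protein; binding at equilibrium measured to immobilized biotinylated SHC pTyr317 phosphopeptide (biotinyl-DDPS-pY-VNVQ). IC50 = concentration giving half-maximal competition; mean of at least two independent experiments.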

Row | IC50 [µM] | Structure (SMILES)
1 | 0.058 | CC(C)C[C@@H]1NC(=O)[C@H](CC(C(=O)O)C(=O)O)NC(=O)C[S+]([O-])C[C@@H](C(N)=O)NC(=O)CCCCNC(=O)[C@H](CC(N)=O)NC(=O)C2(CCCCC2)NC(=O)[C@H](Cc2ccc(O)c(N)c2)NC1=O (stereo partly drawn)
2 | 9.7 | CC(C)C[C@@H]1NC(=O)[C@H](CC(C(=O)O)C(=O)O)NC(=O)C[S+]([O-])C[C@@H](C(N)=O)NC(=O)[C@H](CC(N)=O)NC(=O)C2(CCCCC2)NC(=O)[C@H](Cc2ccc(O)c(N)c2)NC1=O (stereo partly drawn)
3 | 245 | COc1cc(C[C@@H]2NC(=O)[C@H](CC(C)C)NC(=O)[C@H](CCCC(=O)O)NC(=O)CSC[C@@H](C(N)=O)NC(=O)CCCCNC(=O)[C@H](CC(N)=O)NC(=O)C3(CCCCC3)NC2=O)ccc1O ({CH2CO}-[Aad]L[Tyr(3-OMe)][Ac6c]N[Ava]C-NH2; thioether N-7)
4 | 22.5 | CC(C)C[C@@H]1NC(=O)[C@H](CC(C(=O)O)C(=O)O)NC(=O)CSC[C@@H](C(N)=O)NC(=O)[C@H](CC(N)=O)NC(=O)C2(CCCCC2)NC(=O)[C@H](Cc2ccc(O)c(N)c2)NC1=O ({CH2CO}-[Gla]L[Tyr(3-NH2)][Ac6c]NC-NH2; thioether N-6)
5 | 265 | CC(C)C[C@@H]1NC(=O)[C@H](CCCC(=O)O)NC(=O)C[S+]([O-])C[C@H](C(N)=O)NC(=O)CCCCNC(=O)[C@H](CC(N)=O)NC(=O)C2(CCCCC2)NC(=O)[C@H](Cc2ccc(O)c([N+](=O)[O-])c2)NC1=O (stereo partly drawn)
6 | 1.02 | CC(C)C[C@@H]1NC(=O)[C@H](CC(C(=O)O)C(=O)O)NC(=O)CSC[C@@H](C(N)=O)NC(=O)CCNC(=O)[C@H](CC(N)=O)NC(=O)C2(CCCCC2)NC(=O)[C@H](Cc2ccc(O)c(N)c2)NC1=O ({CH2CO}-[Gla]L[Tyr(3-NH2)][Ac6c]N[βAla]C-NH2; thioether N-7)
7 | 1.55 | CC(C)C[C@@H]1NC(=O)[C@H](CC(C(=O)O)C(=O)O)NC(=O)C[S+]([O-])C[C@H](C(N)=O)NC(=O)CCCCNC(=O)[C@H](CC(N)=O)NC(=O)C2(CCCCC2)NC(=O)[C@H](Cc2ccc(O)c(N)c2)NC1=O (stereo partly drawn)
8 | 97 | COc1cc(C[C@@H]2NC(=O)[C@H](CC(C)C)NC(=O)[C@H](CCCC(=O)O)NC(=O)C[S+]([O-])C[C@@H](C(N)=O)NC(=O)CCCCNC(=O)[C@H](CC(N)=O)NC(=O)C3(CCCCC3)NC2=O)ccc1O (stereo partly drawn)
9 | 87 | CC(C)C[C@@H]1NC(=O)[C@H](CCCC(=O)O)NC(=O)C[S+]([O-])C[C@@H](C(N)=O)NC(=O)CCCCNC(=O)[C@H](CC(N)=O)NC(=O)C2(CCCCC2)NC(=O)[C@H](Cc2ccc(O)c(O)c2)NC1=O (stereo partly drawn)
10 | 93 | CC(C)C[C@@H]1NC(=O)[C@H](CCCC(=O)O)NC(=O)CSC[C@@H](C(N)=O)NC(=O)CCCCNC(=O)[C@H](CC(N)=O)NC(=O)C2(CCCCC2)NC(=O)[C@H](Cc2ccc(O)cc2)NC1=O ({CH2CO}-[Aad]LY[Ac6c]N[Ava]C-NH2; thioether N-7)
11 | > 1000 | COc1cc(C[C@@H]2NC(=O)[C@H](CC(C)C)NC(=O)[C@H](CCCC(=O)O)NC(=O)C[S+]([O-])C[C@H](C(N)=O)NC(=O)CCCCNC(=O)[C@H](CC(N)=O)NC(=O)C3(CCCCC3)NC2=O)ccc1O (stereo partly drawn)
12 | 25 | CC(C)C[C@@H]1NC(=O)[C@H](CCCC(=O)O)NC(=O)C[S+]([O-])C[C@@H](C(N)=O)NC(=O)CCCCNC(=O)[C@H](CC(N)=O)NC(=O)C2(CCCCC2)NC(=O)[C@H](Cc2ccc(O)c([N+](=O)[O-])c2)NC1=O (stereo partly drawn)
13 | 135 | CC(C)C[C@@H]1NC(=O)[C@H](CCCC(=O)O)NC(=O)CSC[C@@H](C(N)=O)NC(=O)CCCCNC(=O)[C@H](CC(N)=O)NC(=O)C2(CCCCC2)NC(=O)[C@H](Cc2ccc(O)c(O)c2)NC1=O ({CH2CO}-[Aad]L[Dopa][Ac6c]N[Ava]C-NH2; thioether N-7)
14 | 212 | CC(C)C[C@@H]1NC(=O)[C@H](CCCC(=O)O)NC(=O)C[S+]([O-])C[C@H](C(N)=O)NC(=O)CCCCNC(=O)[C@H](CC(N)=O)NC(=O)C2(CCCCC2)NC(=O)[C@H](Cc2ccc(O)c(C(=O)O)c2)NC1=O (stereo partly drawn)
15 | 1000 | CC(C)C[C@@H]1NC(=O)[C@H](CCCC(=O)O)NC(=O)C[S+]([O-])C[C@H](C(N)=O)NC(=O)CCCCNC(=O)[C@H](CC(N)=O)NC(=O)C2(CCCCC2)NC(=O)[C@H](Cc2ccc(O)cc2)NC1=O (stereo partly drawn)
16 | 182 | CC(C)C[C@@H]1NC(=O)[C@H](CCCC(=O)O)NC(=O)CSC[C@@H](C(N)=O)NC(=O)CCCCNC(=O)[C@H](CC(N)=O)NC(=O)C2(CCCCC2)NC(=O)[C@H](Cc2ccc(O)c([N+](=O)[O-])c2)NC1=O ({CH2CO}-[Aad]L[Tyr(3-NO2)][Ac6c]N[Ava]C-NH2; thioether N-7)
17 | 200 | CC(C)C[C@@H]1NC(=O)[C@H](CC(C(=O)O)C(=O)O)NC(=O)C[S+]([O-])C[C@H](C(N)=O)NC(=O)[C@H](CC(N)=O)NC(=O)C2(CCCCC2)NC(=O)[C@H](Cc2ccc(O)c(N)c2)NC1=O (stereo partly drawn)
18 | 550 | CC(C)C[C@@H]1NC(=O)[C@H](CCCC(=O)O)NC(=O)C[S+]([O-])C[C@H](C(N)=O)NC(=O)CCCCNC(=O)[C@H](CC(N)=O)NC(=O)C2(CCCCC2)NC(=O)[C@H](Cc2ccc(O)c(O)c2)NC1=O (stereo partly drawn)
19 | 88 | CC(C)C[C@@H]1NC(=O)[C@H](CCCC(=O)O)NC(=O)CSC[C@@H](C(N)=O)NC(=O)CCCCNC(=O)[C@H](CC(N)=O)NC(=O)C2(CCCCC2)NC(=O)[C@H](Cc2ccc(O)c(C(=O)O)c2)NC1=O ({CH2CO}-[Aad]L[X1][Ac6c]N[Ava]C-NH2; thioether N-7)
20 | 0.19 | CC(C)C[C@@H]1NC(=O)[C@H](CC(C(=O)O)C(=O)O)NC(=O)CSC[C@@H](C(N)=O)NC(=O)CCCCNC(=O)[C@H](CC(N)=O)NC(=O)C2(CCCCC2)NC(=O)[C@H](Cc2ccc(O)c(N)c2)NC1=O ({CH2CO}-[Gla]L[Tyr(3-NH2)][Ac6c]N[Ava]C-NH2; thioether N-7)
21 | 14 | CC(C)C[C@@H]1NC(=O)[C@H](CCCC(=O)O)NC(=O)C[S+]([O-])C[C@H](C(N)=O)NC(=O)CCCCNC(=O)[C@H](CC(N)=O)NC(=O)C2(CCCCC2)NC(=O)[C@H](Cc2ccc(O)c(N)c2)NC1=O (stereo partly drawn)
22 | 8.9 | CC(C)C[C@@H]1NC(=O)[C@H](CCCC(=O)O)NC(=O)CSC[C@@H](C(N)=O)NC(=O)CCCCNC(=O)[C@H](CC(N)=O)NC(=O)C2(CCCCC2)NC(=O)[C@H](Cc2ccc(O)c(N)c2)NC1=O ({CH2CO}-[Aad]L[Tyr(3-NH2)][Ac6c]N[Ava]C-NH2; thioether N-7)
23 | 77 | CC(C)C[C@@H]1NC(=O)[C@H](CCCC(=O)O)NC(=O)C[S+]([O-])C[C@@H](C(N)=O)NC(=O)CCCCNC(=O)[C@H](CC(N)=O)NC(=O)C2(CCCCC2)NC(=O)[C@H](Cc2ccc(O)cc2)NC1=O (stereo partly drawn)
24 | 16 | CC(C)C[C@@H]1NC(=O)[C@H](CCCC(=O)O)NC(=O)C[S+]([O-])C[C@@H](C(N)=O)NC(=O)CCCCNC(=O)[C@H](CC(N)=O)NC(=O)C2(CCCCC2)NC(=O)[C@H](Cc2ccc(O)c(C(=O)O)c2)NC1=O (stereo partly drawn)
25 | 3.9 | CC(C)C[C@@H]1NC(=O)[C@H](CCCC(=O)O)NC(=O)C[S+]([O-])C[C@@H](C(N)=O)NC(=O)CCCCNC(=O)[C@H](CC(N)=O)NC(=O)C2(CCCCC2)NC(=O)[C@H](Cc2ccc(O)c(N)c2)NC1=O (stereo partly drawn)
26 | 11.2 | CC(C)C[C@@H]1NC(=O)[C@H](CC(C(=O)O)C(=O)O)NC(=O)C[S+]([O-])C[C@H](C(N)=O)NC(=O)CCNC(=O)[C@H](CC(N)=O)NC(=O)C2(CCCCC2)NC(=O)[C@H](Cc2ccc(O)c(N)c2)NC1=O (stereo partly drawn)
27 | 0.36 | CC(C)C[C@@H]1NC(=O)[C@H](CC(C(=O)O)C(=O)O)NC(=O)C[S+]([O-])C[C@@H](C(N)=O)NC(=O)CCNC(=O)[C@H](CC(N)=O)NC(=O)C2(CCCCC2)NC(=O)[C@H](Cc2ccc(O)c(N)c2)NC1=O (stereo partly drawn)

System: MDA-MB-453
Experiment: cells
Conditions: Homo sapiens

Row | IC50 [µM] | Structure (SMILES)
28 | 0.019 | CC(C)C[C@@H]1NC(=O)[C@H](CC(C(=O)O)C(=O)O)NC(=O)C[S+]([O-])C[C@@H](C(N)=O)NC(=O)CCCCNC(=O)[C@H](CC(N)=O)NC(=O)C2(CCCCC2)NC(=O)[C@H](Cc2ccc(O)c(N)c2)NC1=O (stereo partly drawn)
